pIC50: −log10 of the molar value. Calls of active or inactive are those of the source. The calls are words filed in the database; no cut-off is given here.
What was measured:
[1] = system: RKO; test: Cell cycle arrest in human RKO cells assessed as accumulation at sub-G1 phase at 50 uM after 24 hrs propidium iodide staining based flow cytometry (reference value: 17.6%); assay type: functional
[2] = target: [Pyruvate dehydrogenase (acetyl-transferring)] kinase isozyme 4, mitochondrial (Homo sapiens, UniProt Q16654); test: Inhibition of PDK4 (unknown origin) at 10 uM relative to control
[3] = system: HCT-116; test: Cell cycle arrest in human HCT116 cells assessed as accumulation at G2/M phase at 25 uM after 24 hrs propidium iodide staining based flow cytometry (reference value: 22.2%); assay type: functional
How it was run: (§1)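 HCT116 and RKO cells were treated with compound alone or with oxaliplatin for 24 h before harvest. Cells were stained with propidium iodide, and DNA content was analysed by flow cytometry. Cell-cycle phase populations, including sub-G1, are given as percentages.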

[4] = AUC (0 to infinity) in rat at 10 mg/kg, po; assay type: ADME, organism-based; parameters: dose 10 mg/kg, route oral, time infinity; settings: in vivo
How it was run: (§2)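 Male rats given a single dose, 5 mg/kg intravenously or 10 mg/kg orally. Plasma PK parameters were reported as mean ± SD: AUCt, AUC∞, Cmax, Tmax, T1/2, CL, Vss and oral bioavailability F.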

[5] = system: RKO; test: Antiproliferative activity against human RKO cells up to 50 uM up to 72 hrs by CCK8 assay; assay type: functional, cell-based
How it was run: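 HCT116 and RKO cells were treated with compound alone or with oxaliplatin and grown for 0–72 h. Viability was read by CCK-8 colorimetry at 450 nm.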

[6] = system: RKO; test: Inhibition of colony formation in human RKO cells at 10 to 50 […] after 7 days by crystal violet staining based assay; assay type: functional, cell-based
How it was run: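 HCT116 and RKO cells seeded in 6-well plates and treated with compound for 7 days. Cells then fixed and stained with crystal violet to score colony formation.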

[7] = system: RKO; test: Induction of apoptosis in human RKO cells assessed as live cells at 25 uM after 24 hrs in presence of oxaliplatin by Annexin V/propidium iodide staining based flow cytometry (reference value: 86.4%); assay type: functional
[8] = system: RKO; test: Induction of apoptosis in human RKO cells assessed as late apoptotic cells at 50 uM after 24 hrs by Annexin V/propidium iodide staining based flow cytometry (reference value: 7.42%); assay type: functional
[9] = system: RKO; test: Induction of apoptosis in human RKO cells assessed as late apoptotic cells at 10 uM after 24 hrs by Annexin V/propidium iodide staining based flow cytometry (reference value: 7.42%); assay type: functional
[10] = system: HCT-116; test: Cell cycle arrest in human HCT116 cells assessed as accumulation at G1/G0 phase at 10 uM after 24 hrs propidium iodide staining based flow cytometry (reference value: 42%); assay type: functional; how it was run: as §1
[11] = system: HCT-116; test: Cell cycle arrest in human HCT116 cells assessed as accumulation at S phase at 25 uM after 24 hrs propidium iodide staining based flow cytometry (reference value: 18%); assay type: functional; how it was run: as §1
[12] = system: RKO; test: Induction of apoptosis in human RKO cells assessed as early apoptotic cells at 25 uM after 24 hrs in presence of oxaliplatin by Annexin V/propidium iodide staining based flow cytometry (reference value: 6.33%); assay type: functional
[13] = target: Cellular tumor antigen p53 (Homo sapiens) (UniProt P04637); test: Induction of p53 phosphorylation at Ser-15 residue in human HCT116 cells after 24 hrs by Western blot analysis; assay type: cell-based
How it was run: (§3)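 HCT116 and RKO cells given a range of compound doses for 24 h; lysates probed by Western blot for apoptosis-related proteins (p53, BAX, BCLxL).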

[14] = system: RKO; test: Cell cycle arrest in human RKO cells assessed as accumulation at G1/G0 phase at 50 uM after 24 hrs propidium iodide staining based flow cytometry (reference value: 39.9%); assay type: functional; how it was run: as §1
[15] = AUCt in rat at 5 mg/kg, iv; assay type: ADME, organism-based; settings: in vivo; how it was run: as §2
[16] = system: RKO; test: Induction of apoptosis in human RKO cells assessed as increase in Bax expression at 10 to 50 uM after 24 hrs by Western blot analysis; assay type: functional, cell-based; how it was run: as §3
[17] = system: RKO; test: Cell cycle arrest in human RKO cells assessed as accumulation at sub-G1 phase at 10 uM after 24 hrs propidium iodide staining based flow cytometry (reference value: 17.6%); assay type: functional
[18] = system: RKO; test: Induction of apoptosis in human RKO cells assessed as increase in cleaved caspase-3 expression at 10 to 50 uM after 24 hrs by Western blot analysis; assay type: functional, cell-based; how it was run: as §3
[19] = system: HCT-116; test: Cell cycle arrest in human HCT116 cells assessed as accumulation at G1/G0 phase at 25 uM after 24 hrs in presence of oxaliplatin propidium iodide staining based flow cytometry (reference value: 41.3%); assay type: functional; how it was run: as §1
[20] = system: RKO; test: Induction of apoptosis in human RKO cells assessed as decrease in Bcl-XL expression at 10 to 50 uM after 24 hrs by Western blot analysis; assay type: functional, cell-based; how it was run: as §3
[21] = AUCt in rat at 10 mg/kg, po; assay type: ADME, organism-based; settings: in vivo; how it was run: as §2
[22] = system: HCT-116; test: Induction of apoptosis in human HCT116 cells assessed as early apoptotic cells at 25 uM after 24 hrs in presence of oxaliplatin by Annexin V/propidium iodide staining based flow cytometry (reference value: 7.31%); assay type: functional
[23] = target: Cytochrome P450 2C19 (Homo sapiens, UniProt P33261); test: Inhibition of CYP2C19 in human liver microsomes assessed as reduction in omeprazole hydroxylation by tandem mass spectrometry analysis; assay type: ADME
How it was run: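 Pooled human liver microsomes incubated with compound at 0–50 μM final; CYP probe activities (phenacetin O-deethylation for 1A2, tolbutamide 4-hydroxylation for 2C9, omeprazole hydroxylation for 2C19, dextromethorphan O-demethylation for 2D6) run as a cocktail incubation and quantified by tandem MS; duplicates; IC50 derived.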

[24] = system: RKO; test: Cell cycle arrest in human RKO cells assessed as accumulation at S phase at 25 uM after 24 hrs in presence of oxaliplatin propidium iodide staining based flow cytometry (reference value: 4.5%); assay type: functional
[25] = system: RKO; test: Induction of apoptosis in human RKO cells assessed as necrotic cells at 25 uM after 24 hrs in presence of oxaliplatin by Annexin V/propidium iodide staining based flow cytometry (reference value: 0.22%); assay type: functional
[26] = system: RKO; test: Induction of apoptosis in human RKO cells assessed as live cells at 10 uM after 24 hrs by Annexin V/propidium iodide staining based flow cytometry (reference value: 82.4%); assay type: functional
[27] = system: HCT-116; test: Induction of apoptosis in human HCT116 cells assessed as late apoptotic cells at 10 uM after 24 hrs by Annexin V/propidium iodide staining based flow cytometry (reference value: 8.36%); assay type: functional
[28] = system: HCT-116; test: Cell cycle arrest in human HCT116 cells assessed as accumulation at sub-G1 phase at 50 uM after 24 hrs propidium iodide staining based flow cytometry (reference value: 17.8%); assay type: functional; how it was run: as §1
[29] = system: NIH3T3; test: Cytotoxicity against mouse NIH/3T3 cells; assay type: cell-based
[30] = system: RKO; test: Induction of apoptosis in human RKO cells assessed as late apoptotic cells at 25 uM after 24 hrs in presence of oxaliplatin by Annexin V/propidium iodide staining based flow cytometry (reference value: 7.02%); assay type: functional
[31] = Tmax in rat at 10 mg/kg, po; assay type: ADME, organism-based; settings: in vivo
[32] = system: Mast cell; test: Inhibition of degranulation in IgE-labeled bone marrow-derived mast cells (unknown origin) assessed as reduction in beta-hexosaminidase release by measuring absorbance at 20 uM preincubated for 1 hr followed by HSA stimulation and measured after 15 mins (reference value: 0.26 +/- 0.025); assay type: functional

Sequence of Cytochrome P450 2C19 (P33261 whole entry): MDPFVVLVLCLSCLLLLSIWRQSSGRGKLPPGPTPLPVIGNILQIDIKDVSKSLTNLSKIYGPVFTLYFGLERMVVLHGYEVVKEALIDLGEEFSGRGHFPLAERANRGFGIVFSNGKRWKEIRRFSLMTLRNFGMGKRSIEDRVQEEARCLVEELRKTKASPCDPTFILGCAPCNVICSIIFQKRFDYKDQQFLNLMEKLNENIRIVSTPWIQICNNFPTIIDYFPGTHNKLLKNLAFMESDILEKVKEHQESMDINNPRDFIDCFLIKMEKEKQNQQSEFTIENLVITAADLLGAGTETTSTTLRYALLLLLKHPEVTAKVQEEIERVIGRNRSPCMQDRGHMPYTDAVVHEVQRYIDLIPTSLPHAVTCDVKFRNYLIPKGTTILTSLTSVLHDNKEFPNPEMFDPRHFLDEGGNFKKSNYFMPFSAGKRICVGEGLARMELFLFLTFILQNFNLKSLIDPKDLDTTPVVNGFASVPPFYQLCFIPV
Sequence of [Pyruvate dehydrogenase (acetyl-transferring)] kinase isozyme 4, mitochondrial (Q16654 whole entry, looked up): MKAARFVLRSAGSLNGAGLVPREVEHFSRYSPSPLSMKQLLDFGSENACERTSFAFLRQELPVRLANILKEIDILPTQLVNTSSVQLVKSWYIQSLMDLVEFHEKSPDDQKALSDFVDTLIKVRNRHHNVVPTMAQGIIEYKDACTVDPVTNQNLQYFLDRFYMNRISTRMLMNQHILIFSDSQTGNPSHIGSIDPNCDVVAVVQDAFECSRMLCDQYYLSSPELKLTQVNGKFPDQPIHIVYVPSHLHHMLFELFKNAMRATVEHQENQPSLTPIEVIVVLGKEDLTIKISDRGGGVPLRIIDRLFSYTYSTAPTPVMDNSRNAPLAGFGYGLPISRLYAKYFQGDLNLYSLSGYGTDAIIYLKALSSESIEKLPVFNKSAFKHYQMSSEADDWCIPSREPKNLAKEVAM
Sequence of Cellular tumor antigen p53 (Homo sapiens) (P04637 whole entry, looked up): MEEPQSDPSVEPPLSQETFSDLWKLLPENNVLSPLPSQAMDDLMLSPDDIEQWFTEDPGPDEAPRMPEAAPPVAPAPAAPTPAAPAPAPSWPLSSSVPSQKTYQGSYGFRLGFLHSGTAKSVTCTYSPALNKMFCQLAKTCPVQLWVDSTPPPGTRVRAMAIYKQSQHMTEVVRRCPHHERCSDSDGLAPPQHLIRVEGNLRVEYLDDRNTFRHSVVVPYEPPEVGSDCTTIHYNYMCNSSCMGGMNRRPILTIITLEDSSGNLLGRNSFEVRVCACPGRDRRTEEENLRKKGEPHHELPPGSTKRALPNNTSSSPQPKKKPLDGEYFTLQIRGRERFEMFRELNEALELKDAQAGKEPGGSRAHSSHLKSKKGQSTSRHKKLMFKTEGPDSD

## Cl.O=C1c2ccccc2C(=O)c2c1cccc2-c1cnn(C2CCNCC2)c1
[1]
  Activity: 91.1%
[2]
  inhibition: 50.1%
[3]
  Activity: 37.1%
[4]
  AUC(0-inf): 18500 ng·h/mL
[5]
  Activity: Active
[6]
  inhibition: Active
[7]
  Activity: 36.8%
[8]
  Activity: 49%
[9]
  Activity: 11.2%
[10]
  Activity: 41.6%
[11]
  Activity: 11.4%
[12]
  Activity: 24.4%
[13]
  Activity: Dose-dependent effect
[14]
  Activity: 3.4%
[15]
  AUC(0-t): 7020 ng·h/mL
[16]
  Activity: Active
[17]
  Activity: 21.4%
[18]
  Activity: Active
[19]
  Activity: 17.8%
[20]
  Activity: Active
[21]
  AUC(0-t): 8920 ng·h/mL
[22]
  Activity: 7.7%
[23]
  pIC50: 4.37
[24]
  Activity: 5.2%
[25]
  Activity: 5.07%
[26]
  Activity: 82.8%
[27]
  Activity: 7.1%
[28]
  Activity: 78.2%
[29]
  pIC50: 4.40
[30]
  Activity: 33.8%
[31]
  Tmax: 6 h
[32]
  OD: 0.126
